Measurements reported in PubChem BioAssay.
A number with no mark means an inactive call. Active and inactive are the calls of the source.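 How the source made its calls, unless noted: active means growth inhibition above 25% in both replicates, a cutoff set 3 SD above the mean; inconclusive means above 25% in only one replicate; inactive means the rest.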

experiment: OD615 S. cerevisiae growth inhibition, permissive medium, pilot counter-assay, permissive growth control for S. cerevisiae lifespan shortening project (AID 705); conditions: OD615, 24 h, at 10 µM, hits give high values
Method in brief: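 System – S. cerevisiae with engineered DeaD lifespan system · Buffer or medium – SC raffinose/galactose permissive medium · Schedule – cells pre-grown 4 h, then 24 h compound exposure, 30 °C humidified · Technique – culture turbidity as optical density at 615 nm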

Q: With CCOc1ccc(OCC)c(Nc2cc(C)nc3ncnn23)c1 as the molecule, how does the growth inhibition read?
A: -1.1%

Q: With O=C(COc1ccc(Cl)cc1)OCC(=O)N1CCCC1 as the molecule, how does the growth inhibition read?
A: -6.8%

Q: For O=C(CSc1nnc(-c2ccccn2)n1Cc1ccco1)c1ccc(Cl)cc1, which growth inhibition is on record?
A: 1.63%

Q: With CCc1ccccc1NC1c2ccccc2C(=O)N1Cc1ccco1 (stereo not given) as the molecule, how does the growth inhibition read?
A: -4.26%

Q: For C=C1CC2C=C(NC(C)=O)CC(C1)C2 (stereo not given), which growth inhibition is on record?
A: -18.7%

Q: With O=C(NC1CCCc2ccccc21)C1CCN(c2c(N3CCCC3)c(=O)c2=O)CC1 (stereo not given) as the molecule, how does the growth inhibition read?
A: -5.2%

Q: For CSc1cccc(NS(=O)(=O)c2cccc3nsnc23)c1, which growth inhibition is on record?
A: -5.26%

Q: Which growth inhibition does the source give for O=C1c2oc3ccccc3c(=O)c2C(c2cccc(O)c2)N1c1ccccn1 (stereo not given) here?
A: -7.62%

Q: Which growth inhibition does the source give for COc1cc(SC)ccc1C(=O)Nc1ccc2c(c1)OCCO2 here?
A: -7.61%

Q: Which growth inhibition does the source give for Cc1occc1-c1nc(-c2ccccn2)no1 here?
A: -14.3%

Q: With Cc1ccccc1NS(=O)(=O)c1cccc(-c2nnc(-c3ccccc3)o2)c1 as the molecule, how does the growth inhibition read?
A: -8.74%

Q: With O=C(N[C@@H](Cc1ccccc1)C(=O)O)c1cccnc1 as the molecule, how does the growth inhibition read?
A: -5.99%

Q: With COc1ccccc1-n1c2c(cc(C(=O)N3CCC(C)CC3)c1=O)C(=O)CC(C)(C)C2 as the molecule, how does the growth inhibition read?
A: -21.2%

Q: Which growth inhibition does the source give for O=C(c1cc(-c2ccccc2O)on1)N1CCCC1 here?
A: -4.15%

Q: For CSc1ccc(S(=O)(=O)Nc2ccc3c(c2)OCCO3)cc1, which growth inhibition is on record?
A: -3.2%

Q: Which growth inhibition does the source give for Cn1c(=O)c2c(nc(N3CCN(Cc4ccccc4)CC3)n2CCSc2ncccn2)n(C)c1=O here?
A: -9.24%

Q: With Cc1cccc(-c2nc(CS(=O)CC(=O)N3CCc4ccccc4C3)c(C)o2)c1 (stereo not given) as the molecule, how does the growth inhibition read?
A: 0.13%

Q: For CCCN1CCN(C(=O)Cn2ncc3ccccc32)CC1, which growth inhibition is on record?
A: -12.4%

Q: Which growth inhibition does the source give for Cc1ccc(CNC(=O)CS(=O)Cc2nc(-c3cccs3)oc2C)cc1 (stereo not given) here?
A: 13.6%

Q: For CC(C)N(Cc1nc(-c2ccccc2)no1)C(=O)COc1ccccc1, which growth inhibition is on record?
A: -12%

Q: For COc1ccc(Cl)cc1NC(=O)Cn1c(=O)n2nc(C)nc2c2ccccc21, which growth inhibition is on record?
A: -7.69%

Q: For COc1cc2c(=O)n(Cc3ccccc3)c(=O)n(CC(=O)NCC3CCCO3)c2cc1OC (stereo not given), which growth inhibition is on record?
A: -2.89%

Q: For O=C(Cc1cc(=O)[nH]c(=O)[nH]1)N1CCN(C(=O)c2ccco2)CC1, which growth inhibition is on record?
A: -10.2%

Q: With O=S(=O)(NCCSc1nc2ccccc2o1)c1ccccc1 as the molecule, how does the growth inhibition read?
A: -8%

Q: For Cc1cc(Nc2cc(C(=O)O)ccc2C)n2ncnc2n1, which growth inhibition is on record?
A: 4.96%

Q: Which growth inhibition does the source give for CC1CN(c2nc3c(c(=O)[nH]c(=O)n3C)n2Cc2ccccc2F)CC(C)O1 (stereo not given) here?
A: -3.05%

Q: With COc1ccc(-c2cn3c(C)c(C(=O)NC(C)(C)C)sc3n2)cc1 as the molecule, how does the growth inhibition read?
A: -8.09%

Q: With C=C(C)Cn1c(C2CC(=O)N(c3ccccc3F)C2)nc2ccccc21 (stereo not given) as the molecule, how does the growth inhibition read?
A: -9.62%

Q: For O=C1C2CCCN2C(c2ccc(F)c(F)c2)N1c1cccc(Cl)c1 (stereo not given), which growth inhibition is on record?
A: 3.17%

Q: With COc1ccc(C2CC(=O)N3CN(c4ccc(C)c(Cl)c4)CSC3=C2C#N)cc1 (stereo not given) as the molecule, how does the growth inhibition read?
A: 5.58%

Q: With O=C(c1ccco1)c1cn[nH]c1-c1ccc(Cl)cc1O as the molecule, how does the growth inhibition read?
A: -6.04%

Q: For O=C(Cn1cc(C(=O)c2cccs2)c2ccccc21)NCc1ccc2c(c1)OCO2, which growth inhibition is on record?
A: -5.79%

Q: Which growth inhibition does the source give for O=C(NCCCN1CCOCC1)C1CCC(=O)N1CCc1ccccc1 (stereo not given) here?
A: -0.765%

Q: Which growth inhibition does the source give for O=C(Nc1ccc2c(c1)OCO2)C(c1ccccc1)N1CCCCC1 (stereo not given) here?
A: -3.12%

Q: With COc1ccccc1-n1c(CNC(=O)c2ccco2)nnc1SCC(=O)Nc1nccs1 as the molecule, how does the growth inhibition read?
A: -0.655%

Q: Which growth inhibition does the source give for Cc1c(N2C(=O)CSC23C(=O)Nc2ccccc23)c(=O)n(-c2ccccc2)n1C (stereo not given) here?
A: -10.1%

Q: Which growth inhibition does the source give for CCCc1nnc(NC(=O)CCC(=O)O)s1 here?
A: -4.72%

Q: With CC1CCN(c2nc(-c3ccco3)c3c(c2C#N)CC(C)(C)OC3)CC1 as the molecule, how does the growth inhibition read?
A: -15%

Q: With CCCn1c(CN2CCN(C(=O)OCC)CC2)nc2c1c(=O)n(C)c(=O)n2C as the molecule, how does the growth inhibition read?
A: -3.08%

Q: Which growth inhibition does the source give for Cc1ccc(C)c(N2CCN(CC(=O)Nc3ccc4[nH]c(=O)[nH]c4c3)CC2)c1 here?
A: -13.7%

experiment: Restrictive medium S. cerevisiae growth inhibition, OD615, pilot screen of yeast lifespan reduction project, restrictive growth control (AID 706;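 active means growth inhibition above a set limit, 3 SD over mean compound inhibition, in both replicates, cut at about 43% in these data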;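 further: modified DeaD lifespan yeast strain shifted to restrictive glucose medium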); conditions: OD615, 48 h, at 10 µM, hits give high values
Method in brief: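 Material: engineered S. cerevisiae DeaD strain / Medium: glucose-based CSMM-D restrictive medium / Compound: single dose of 10 µM compound final, 0.25% DMSO / Timing: 4 h pre-incubation, 48 h exposure at 30 °C / Technique: OD615 absorbance reading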

Q: For CCOc1ccc(OCC)c(Nc2cc(C)nc3ncnn23)c1, which growth inhibition is on record?
A: 7.09%

Q: With O=C(COc1ccc(Cl)cc1)OCC(=O)N1CCCC1 as the molecule, how does the growth inhibition read?
A: -26.8%

Q: For O=C(CSc1nnc(-c2ccccn2)n1Cc1ccco1)c1ccc(Cl)cc1, which growth inhibition is on record?
A: 23.2%

Q: Which growth inhibition does the source give for CCc1ccccc1NC1c2ccccc2C(=O)N1Cc1ccco1 (stereo not given) here?
A: 12.8%

Q: For C=C1CC2C=C(NC(C)=O)CC(C1)C2 (stereo not given), which growth inhibition is on record?
A: -12.7%

Q: Which growth inhibition does the source give for O=C(NC1CCCc2ccccc21)C1CCN(c2c(N3CCCC3)c(=O)c2=O)CC1 (stereo not given) here?
A: -2.66%

Q: With CSc1cccc(NS(=O)(=O)c2cccc3nsnc23)c1 as the molecule, how does the growth inhibition read?
A: -8.19%

Q: Which growth inhibition does the source give for O=C1c2oc3ccccc3c(=O)c2C(c2cccc(O)c2)N1c1ccccn1 (stereo not given) here?
A: -6.25%

Q: Which growth inhibition does the source give for COc1cc(SC)ccc1C(=O)Nc1ccc2c(c1)OCCO2 here?
A: -4.97%

Q: For Cc1occc1-c1nc(-c2ccccn2)no1, which growth inhibition is on record?
A: 3.22%

Q: Which growth inhibition does the source give for Cc1ccccc1NS(=O)(=O)c1cccc(-c2nnc(-c3ccccc3)o2)c1 here?
A: -5.78%

Q: Which growth inhibition does the source give for O=C(N[C@@H](Cc1ccccc1)C(=O)O)c1cccnc1 here?
A: -10.1%

Q: For COc1ccccc1-n1c2c(cc(C(=O)N3CCC(C)CC3)c1=O)C(=O)CC(C)(C)C2, which growth inhibition is on record?
A: -5.49%

Q: With O=C(c1cc(-c2ccccc2O)on1)N1CCCC1 as the molecule, how does the growth inhibition read?
A: -3.9%

Q: Which growth inhibition does the source give for CSc1ccc(S(=O)(=O)Nc2ccc3c(c2)OCCO3)cc1 here?
A: -11%

Q: For Cn1c(=O)c2c(nc(N3CCN(Cc4ccccc4)CC3)n2CCSc2ncccn2)n(C)c1=O, which growth inhibition is on record?
A: -14%

Q: With Cc1cccc(-c2nc(CS(=O)CC(=O)N3CCc4ccccc4C3)c(C)o2)c1 (stereo not given) as the molecule, how does the growth inhibition read?
A: 20.1%

Q: With CCCN1CCN(C(=O)Cn2ncc3ccccc32)CC1 as the molecule, how does the growth inhibition read?
A: -16.9%

Q: With Cc1ccc(CNC(=O)CS(=O)Cc2nc(-c3cccs3)oc2C)cc1 (stereo not given) as the molecule, how does the growth inhibition read?
A: 57.4% (active)

Q: For CC(C)N(Cc1nc(-c2ccccc2)no1)C(=O)COc1ccccc1, which growth inhibition is on record?
A: -11.7%

Q: With COc1ccc(Cl)cc1NC(=O)Cn1c(=O)n2nc(C)nc2c2ccccc21 as the molecule, how does the growth inhibition read?
A: 3.31%

Q: With COc1cc2c(=O)n(Cc3ccccc3)c(=O)n(CC(=O)NCC3CCCO3)c2cc1OC (stereo not given) as the molecule, how does the growth inhibition read?
A: -0.925%

Q: Which growth inhibition does the source give for O=C(Cc1cc(=O)[nH]c(=O)[nH]1)N1CCN(C(=O)c2ccco2)CC1 here?
A: -26.6%

Q: With O=S(=O)(NCCSc1nc2ccccc2o1)c1ccccc1 as the molecule, how does the growth inhibition read?
A: -2.81%

Q: With Cc1cc(Nc2cc(C(=O)O)ccc2C)n2ncnc2n1 as the molecule, how does the growth inhibition read?
A: -2.32%

Q: For CC1CN(c2nc3c(c(=O)[nH]c(=O)n3C)n2Cc2ccccc2F)CC(C)O1 (stereo not given), which growth inhibition is on record?
A: 2.61%

Q: With COc1ccc(-c2cn3c(C)c(C(=O)NC(C)(C)C)sc3n2)cc1 as the molecule, how does the growth inhibition read?
A: -9.73%

Q: For C=C(C)Cn1c(C2CC(=O)N(c3ccccc3F)C2)nc2ccccc21 (stereo not given), which growth inhibition is on record?
A: -5.32%

Q: Which growth inhibition does the source give for O=C1C2CCCN2C(c2ccc(F)c(F)c2)N1c1cccc(Cl)c1 (stereo not given) here?
A: -1.67%

Q: With COc1ccc(C2CC(=O)N3CN(c4ccc(C)c(Cl)c4)CSC3=C2C#N)cc1 (stereo not given) as the molecule, how does the growth inhibition read?
A: 21.9%

Q: Which growth inhibition does the source give for O=C(c1ccco1)c1cn[nH]c1-c1ccc(Cl)cc1O here?
A: -8.45%

Q: For O=C(Cn1cc(C(=O)c2cccs2)c2ccccc21)NCc1ccc2c(c1)OCO2, which growth inhibition is on record?
A: -15.1%

Q: Which growth inhibition does the source give for O=C(NCCCN1CCOCC1)C1CCC(=O)N1CCc1ccccc1 (stereo not given) here?
A: -7.29%

Q: For O=C(Nc1ccc2c(c1)OCO2)C(c1ccccc1)N1CCCCC1 (stereo not given), which growth inhibition is on record?
A: 0.37%

Q: Which growth inhibition does the source give for COc1ccccc1-n1c(CNC(=O)c2ccco2)nnc1SCC(=O)Nc1nccs1 here?
A: -2.6%

Q: With Cc1c(N2C(=O)CSC23C(=O)Nc2ccccc23)c(=O)n(-c2ccccc2)n1C (stereo not given) as the molecule, how does the growth inhibition read?
A: -11.7%

Q: For CCCc1nnc(NC(=O)CCC(=O)O)s1, which growth inhibition is on record?
A: -1.89%

Q: Which growth inhibition does the source give for CC1CCN(c2nc(-c3ccco3)c3c(c2C#N)CC(C)(C)OC3)CC1 here?
A: -3.74%

Q: For CCCn1c(CN2CCN(C(=O)OCC)CC2)nc2c1c(=O)n(C)c(=O)n2C, which growth inhibition is on record?
A: 1.72%

Q: With Cc1ccc(C)c(N2CCN(CC(=O)Nc3ccc4[nH]c(=O)[nH]c4c3)CC2)c1 as the molecule, how does the growth inhibition read?
A: -14.9%
